Screens (PubChem)
Runt-SMMHC FRET – Runt domain-CBFb-SMMHC interaction inhibition; Q01196+Q13951; Cerulean-Runt/Venus-CBFb-SMMHC FRET ratio 530/480, 1 h; inhibition, % at 20 µM; 0.74% of 220,000 active; AID 1434;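 active = mean inhibition across duplicate retests at 20 µM reaching about 50%, limit read from the data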;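 also: 0% = DMSO wells and 100% = wells with excess untagged CBFb-SMMHC; inhibitors lower the FRET ratio by blocking Runt binding to CBFb-SMMHC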
Tb hexokinase – T. brucei hexokinase 1 inhibition. recombinant TbHK1, G6PDH-coupled NADH A340. inhibition, % at 10 µM. 0.11% of 220,000 active. AID 1430;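 active = inhibition of 50% or more in the single-dose primary screen; inactive = inhibition below 50%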
RanGTP-Imp inh – inhibitors of RanGTP-importin-beta interaction, primary screen, biochemical, FRET, CFP-Ran, YFP-importin-beta, homogeneous. cell-free CFP-Ran/YFP-importin-beta FRET ratio. 1.1% of 300,000 active. inhibition, % (concentration not given with the values);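 active = more than half of the replicate wells show a fall in the fluorescence ratio signal beyond about 16%, limit read from the data, passing the limit was not always enough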;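 also: 0% = DMSO wells and 100% = Ran loaded with GDP instead of GTP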
Hck-Nef inh – inhibitors of human Hck kinase activated by Nef. Recombinant Hck-YEEI plus Nef, Z-Lyte FRET kinase assay. inhibition, % at 20 µM. 0.68% of 220,000 active;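 active = Hck-Nef kinase inhibition above about 50%, limit read from the data; inactive = inhibition below that limit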;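 also: 0% = DMSO with Hck plus Nef and 100% = Hck alone without Nef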
Runt-CBFb FRET – blocks binding of human RUNX1 Runt domain to CBFb. Q01196+Q13951. Cerulean-Runt/Venus-CBFb FRET ratio 530/480, 1 h. inhibition, % at 20 µM. 0.46% of 220,000 active. AID 1496;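 active = inhibition over about 50% at 20 µM in the single-dose screen, limit read from the data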;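 also: 0% = DMSO wells and 100% = excess unlabeled CBFb competitor control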
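Assay system: Cerulean-tagged RUNX1 Runt domain (FRET donor) fusion protein / Amount: 100 nM each of Venus-CBFb and Cerulean-Runt domain / Medium: Tris buffer pH 7.5 with salts and BSA / Also added: Venus-CBFb 100 nM / Schedule: 1 h complex formation plus 1 h compound treatment, room temperature / Signal: FRET fluorescence / Read-out: loss of energy transfer signal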
Active calls of the source: *; ? = inconclusive; . = not tested or not shown. Only some compounds are listed: those with a hit (about 1.9% of all), similar ones and a draw of the others.

SMILES | Runt-SMMHC FRET | Tb hexokinase | RanGTP-Imp inh | Hck-Nef inh | Runt-CBFb FRET
COc1ccc2nc(Nc3nc(C)c(C(C)=O)s3)sc2c1 | 42 | -6 | 18* | -9 | 11
CCN(c1ccccc1)S(=O)(=O)c1nnc(NC(=O)c2ccccc2OC)s1 | . | . | 19* | . | .
Oc1ccc2nnc3c(Br)cnn3c2c1 | . | . | 53* | . | .
O=C(CNS(=O)(=O)c1ccc(Br)s1)NCCc1ccc(Cl)cc1 | . | . | 6 | . | .
CCCCNC(=O)COC(=O)CCC(=O)c1ccc(Cl)cc1 | 3 | -5 | ? | 24 | 1
O=C(COc1ccc(Br)cc1)N(Cc1cccs1)C1CCS(=O)(=O)C1 (centres undefined) | . | . | 18* | . | .
Cc1cc(/C=c2\sc3nc4ccccc4n3c2=O)c(C)n1-c1ccc(C(=O)O)cc1 | 38 | 10 | ? | -2 | 18
O=C(O)CCC(=O)c1ccc2ccc3cccc4ccc1c2c34 | 69* | -5 | 5 | 12 | 28
Cc1ccc(S(=O)(=O)N2CCCC2CNC(=O)C(=O)Nc2ccc(F)cc2)cc1 (centres undefined) | . | . | 31* | . | .
Cc1ccc2nc(NCCCO)nc(-c3ccccc3)c2c1 | 59 | -2 | 30* | 6 | 29
CCN(CC)c1ccc2cc(-c3nnc(-c4ccc(Br)cc4)o3)c(=O)oc2c1 | . | 26 | . | -4 | .
Cc1ccc(/C=C/C2=Cc3c(sc(NC(=O)CSc4n[nH]c(N)n4)c3C#N)C(C)(C)C2)o1 | 12 | 9 | -11 | 64* | 19
Cc1ccc(S(=O)(=O)c2cc3c(=O)n4cc(C)ccc4nc3n(CC3CCCO3)c2=N)cc1 (centres undefined) | 90* | . | . | . | 86*
CCNC(=O)C1=C(O)c2sccc2N(C)S1(=O)=O | 65* | -12 | 76* | 25 | 45
CSCCC(NC(=O)COc1ccccc1)C(=O)OC(C)C(=O)Nc1ccccc1C (centres undefined) | . | . | 0 | . | .
Cc1ccccc1NC(=O)CCCC(=O)c1ccccc1 | . | . | 0 | . | .
N#C/C(=C\c1ccc(O)c(O)c1)C(=O)Nc1cccc2ncccc12 | . | . | 93* | . | .
CC(C)(C)OC(=O)COc1ccc(/C=N/NC(=O)CN2CCCCC2)cc1 | . | . | 3 | . | .
Cc1ccc(S(=O)(=O)C(C#N)c2nc3ccccc3nc2N2CCN(C)CC2)cc1 (centres undefined) | 79* | -10 | 64* | -3 | 57*
Cc1cccn2c(=O)c3cc(S(=O)(=O)c4ccc(Br)cc4)c(=N)n(C4CCCC4)c3nc12 | . | . | 3 | . | .
CC(=O)N1CCN(Cc2nc3cc(NC(=O)c4cccc(Br)c4)ccc3n2C)CC1 | 3 | -9 | -1 | 18 | 0
CC(C)c1nc(SCC(=O)Nc2ccc3c(c2)OCCO3)n[nH]1 | -3 | -2 | 20* | 10 | 0
Cc1ccc(CC(=O)Nc2nncs2)cc1 | -1 | 6 | 4 | 0 | -2
C=C(C)CSc1[nH]c(=O)cc(C)c1C#N | 1 | -3 | 6 | 22 | 2
CCN(CC)C(=S)Nc1cc(C(=O)OC)ccc1C(=O)OC | 32 | -5 | 38* | 4 | 20
SMILES | Runt-SMMHC FRET | Tb hexokinase | RanGTP-Imp inh | Hck-Nef inh | Runt-CBFb FRET
O=C(O)C=C1CCN(c2ncc(C(F)(F)F)cc2Cl)CC1 | -3 | 0 | -1 | 1 | -3
Cc1cccn2c(=O)c3cc(C(=O)NCc4ccco4)c(=N)n(C4CCCCC4)c3nc12 | . | . | 130* | . | .
COc1ccc(OC)c(NC(=O)COC(=O)CCCN2C(=O)c3ccccc3C2=O)c1 | 2 | -4 | 4 | 2 | -2
CCCOc1cccc(C2C(C(=O)c3cccs3)=C(O)C(=O)N2CCN2CCOCC2)c1 (centres undefined) | . | . | 1 | . | .
CCn1cc(/C=N/NC(=O)COc2cccc3cccnc23)c2ccccc21 | 1 | -9 | -1 | 26 | -4
CCOC(=O)CNC(=O)c1ccc2[nH]c3c(c2c1)CCCC3 | 13 | -3 | 18* | 2 | 8
N#Cc1ccccc1OCC(=O)Nc1ccccc1C(=O)NC1CC1 | . | . | 1 | . | .
Cc1cc(/C=N/NC(=O)Cn2c3ccccc3c(=O)c3ccccc32)c(C)n1-c1ccc(Cl)cc1 | . | -6 | . | 35 | 101*
O=C(O)CCC(=O)c1cccc2ccccc12 | 4 | -6 | 0 | 7 | -1
O=c1cc(N2CCCCCC2)[nH]c(=O)n1-c1ccc(Cl)cc1 | -4 | -9 | 129* | 9 | 0
